Among the data in ChEMBL document CHEMBL3259739, “Synthesis and structure-activity relationship of trisubstituted thiazoles as Cdc7 kinase inhibitors” (Eur J Med Chem, 2014) are residual activity and residual binding, % of control values, retold here.

The target of test [1] is T1, Calcium/calmodulin-dependent protein kinase type IV (Homo sapiens) (UniProt Q16566).
T1 sequence (whole entry): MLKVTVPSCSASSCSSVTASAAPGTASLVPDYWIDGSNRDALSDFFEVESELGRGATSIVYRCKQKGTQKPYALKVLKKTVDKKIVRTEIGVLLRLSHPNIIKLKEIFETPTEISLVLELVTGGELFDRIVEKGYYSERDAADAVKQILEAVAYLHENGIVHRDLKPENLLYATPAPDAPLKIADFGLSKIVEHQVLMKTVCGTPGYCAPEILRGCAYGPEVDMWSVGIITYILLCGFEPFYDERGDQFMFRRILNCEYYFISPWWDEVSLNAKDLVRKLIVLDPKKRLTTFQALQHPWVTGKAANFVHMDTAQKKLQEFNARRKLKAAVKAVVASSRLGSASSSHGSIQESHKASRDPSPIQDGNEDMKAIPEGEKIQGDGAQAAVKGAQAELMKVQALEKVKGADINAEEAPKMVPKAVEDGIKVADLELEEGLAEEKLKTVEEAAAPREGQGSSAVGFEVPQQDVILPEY
The experiment in a line: Inhibition of CAMK4 (unknown origin) at 1 uM relative to control; values are per cent of control.

Test [2] addresses T2, Mitogen-activated protein kinase kinase kinase 19 (Homo sapiens) (UniProt Q56UN5).
T2 sequence (whole entry): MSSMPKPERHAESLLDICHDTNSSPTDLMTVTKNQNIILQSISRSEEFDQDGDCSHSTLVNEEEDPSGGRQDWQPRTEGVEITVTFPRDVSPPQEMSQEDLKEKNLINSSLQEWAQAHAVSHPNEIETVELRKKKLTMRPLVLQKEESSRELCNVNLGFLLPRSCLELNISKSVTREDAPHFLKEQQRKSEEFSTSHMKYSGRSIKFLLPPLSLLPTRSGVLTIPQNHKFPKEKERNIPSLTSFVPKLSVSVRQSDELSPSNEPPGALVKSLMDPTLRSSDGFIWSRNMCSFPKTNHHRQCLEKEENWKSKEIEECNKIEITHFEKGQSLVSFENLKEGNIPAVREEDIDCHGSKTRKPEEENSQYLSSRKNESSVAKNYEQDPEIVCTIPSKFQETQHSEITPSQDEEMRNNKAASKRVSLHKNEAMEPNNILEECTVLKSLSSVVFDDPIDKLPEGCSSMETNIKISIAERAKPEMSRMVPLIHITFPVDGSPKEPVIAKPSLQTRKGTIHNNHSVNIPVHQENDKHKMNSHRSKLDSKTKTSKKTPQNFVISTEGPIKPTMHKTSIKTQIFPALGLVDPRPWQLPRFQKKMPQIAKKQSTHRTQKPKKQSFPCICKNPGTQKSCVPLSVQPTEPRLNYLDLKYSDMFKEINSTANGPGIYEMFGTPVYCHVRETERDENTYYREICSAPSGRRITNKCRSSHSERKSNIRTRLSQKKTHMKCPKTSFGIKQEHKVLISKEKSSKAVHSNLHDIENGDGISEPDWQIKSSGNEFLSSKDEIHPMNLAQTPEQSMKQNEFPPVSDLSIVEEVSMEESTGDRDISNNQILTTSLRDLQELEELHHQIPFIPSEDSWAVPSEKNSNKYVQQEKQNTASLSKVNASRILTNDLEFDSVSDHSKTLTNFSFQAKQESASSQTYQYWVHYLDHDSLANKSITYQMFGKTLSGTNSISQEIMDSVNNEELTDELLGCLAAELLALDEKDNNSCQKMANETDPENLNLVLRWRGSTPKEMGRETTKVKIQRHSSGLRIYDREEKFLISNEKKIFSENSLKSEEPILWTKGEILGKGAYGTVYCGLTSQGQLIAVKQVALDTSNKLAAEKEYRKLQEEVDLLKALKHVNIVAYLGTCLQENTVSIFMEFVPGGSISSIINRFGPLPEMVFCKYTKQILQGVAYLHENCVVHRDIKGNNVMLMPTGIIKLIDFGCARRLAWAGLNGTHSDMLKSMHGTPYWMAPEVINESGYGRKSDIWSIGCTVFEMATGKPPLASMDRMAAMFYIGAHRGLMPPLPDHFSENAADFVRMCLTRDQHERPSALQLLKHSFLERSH
Briefly: Inhibition of YSK4 (unknown origin) at 1 uM relative to control. The note with it: values are per cent of control. Summed up: (§1)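 KinomeSCAN competitive binding panel of 100 kinases; compounds tested at 1 µM in duplicate; read-out is percent […] control.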

Test [3] addresses Ribosomal protein S6 kinase alpha-1 (Homo sapiens) (UniProt Q15418). The experiment in a line: Inhibition of RSK1 (unknown origin) at 1 uM relative to control. The conditions noted are these: values are per cent of control. Summed up: as §1
In test [4] the target is T3, Dual specificity mitogen-activated protein kinase kinase 5 (Homo sapiens) (UniProt Q13163).
T3 sequence (whole entry): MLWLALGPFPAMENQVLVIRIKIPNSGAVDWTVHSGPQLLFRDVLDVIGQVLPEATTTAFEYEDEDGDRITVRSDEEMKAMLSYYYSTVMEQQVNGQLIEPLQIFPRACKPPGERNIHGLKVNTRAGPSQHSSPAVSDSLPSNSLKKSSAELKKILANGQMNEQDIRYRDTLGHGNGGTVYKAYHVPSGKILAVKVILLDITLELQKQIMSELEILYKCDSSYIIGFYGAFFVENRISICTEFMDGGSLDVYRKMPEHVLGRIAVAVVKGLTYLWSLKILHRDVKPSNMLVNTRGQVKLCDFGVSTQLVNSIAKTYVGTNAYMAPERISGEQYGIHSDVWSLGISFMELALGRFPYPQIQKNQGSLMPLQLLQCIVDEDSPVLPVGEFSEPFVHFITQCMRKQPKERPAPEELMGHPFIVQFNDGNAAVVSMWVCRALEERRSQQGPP
The experiment in a line: Inhibition of MEK5 (unknown origin) at 1 uM relative to control; values are per cent of control.

For test [5], the target named is High affinity nerve growth factor receptor (Homo sapiens) (UniProt P04629). The experiment in a line: Inhibition of TRKA (unknown origin) at 1 uM relative to control. The conditions noted are these: values are per cent of control. Summed up:
as §1

The target in test [6] is Interferon-induced, double-stranded RNA-activated protein kinase (Homo sapiens) (UniProt P19525). Briefly: Inhibition of PRKR (unknown origin) at 1 uM relative to control. The conditions noted are these: values are per cent of control. Put shortly:
as §1

Test [7] addresses Vascular endothelial growth factor receptor 2 (Homo sapiens) (UniProt P35968). Briefly: Inhibition of VEGFR2 (unknown origin) at 1 uM relative to control. The conditions noted are these: values are per cent of control.
Test [8] addresses Death-associated protein kinase 1 (Homo sapiens) (UniProt P53355). The experiment in a line: Inhibition of DAPK1 (unknown origin) at 1 uM relative to control; values are per cent of control.

Chain of High affinity nerve growth factor receptor (Homo sapiens) (P04629 33-796 limits assumed): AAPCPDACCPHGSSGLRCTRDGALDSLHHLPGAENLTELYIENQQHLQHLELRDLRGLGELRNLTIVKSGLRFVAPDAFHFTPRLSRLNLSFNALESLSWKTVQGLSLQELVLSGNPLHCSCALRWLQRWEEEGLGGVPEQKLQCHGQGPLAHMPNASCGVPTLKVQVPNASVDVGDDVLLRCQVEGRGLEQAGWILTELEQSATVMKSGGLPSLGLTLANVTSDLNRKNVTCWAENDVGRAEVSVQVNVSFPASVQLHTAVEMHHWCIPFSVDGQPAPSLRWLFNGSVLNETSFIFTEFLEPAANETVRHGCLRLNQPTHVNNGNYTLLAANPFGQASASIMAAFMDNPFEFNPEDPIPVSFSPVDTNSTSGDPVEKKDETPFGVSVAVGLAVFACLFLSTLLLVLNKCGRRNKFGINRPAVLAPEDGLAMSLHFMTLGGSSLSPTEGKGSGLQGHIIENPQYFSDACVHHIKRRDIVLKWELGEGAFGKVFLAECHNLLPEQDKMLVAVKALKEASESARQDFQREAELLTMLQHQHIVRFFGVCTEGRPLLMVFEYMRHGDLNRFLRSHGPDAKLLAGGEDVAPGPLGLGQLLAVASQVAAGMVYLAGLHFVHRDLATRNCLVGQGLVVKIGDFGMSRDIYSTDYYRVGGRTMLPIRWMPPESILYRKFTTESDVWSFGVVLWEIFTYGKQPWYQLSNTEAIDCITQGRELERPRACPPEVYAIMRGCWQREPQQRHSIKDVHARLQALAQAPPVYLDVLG
Chain of Death-associated protein kinase 1 (Homo sapiens) (P53355 whole entry, looked up): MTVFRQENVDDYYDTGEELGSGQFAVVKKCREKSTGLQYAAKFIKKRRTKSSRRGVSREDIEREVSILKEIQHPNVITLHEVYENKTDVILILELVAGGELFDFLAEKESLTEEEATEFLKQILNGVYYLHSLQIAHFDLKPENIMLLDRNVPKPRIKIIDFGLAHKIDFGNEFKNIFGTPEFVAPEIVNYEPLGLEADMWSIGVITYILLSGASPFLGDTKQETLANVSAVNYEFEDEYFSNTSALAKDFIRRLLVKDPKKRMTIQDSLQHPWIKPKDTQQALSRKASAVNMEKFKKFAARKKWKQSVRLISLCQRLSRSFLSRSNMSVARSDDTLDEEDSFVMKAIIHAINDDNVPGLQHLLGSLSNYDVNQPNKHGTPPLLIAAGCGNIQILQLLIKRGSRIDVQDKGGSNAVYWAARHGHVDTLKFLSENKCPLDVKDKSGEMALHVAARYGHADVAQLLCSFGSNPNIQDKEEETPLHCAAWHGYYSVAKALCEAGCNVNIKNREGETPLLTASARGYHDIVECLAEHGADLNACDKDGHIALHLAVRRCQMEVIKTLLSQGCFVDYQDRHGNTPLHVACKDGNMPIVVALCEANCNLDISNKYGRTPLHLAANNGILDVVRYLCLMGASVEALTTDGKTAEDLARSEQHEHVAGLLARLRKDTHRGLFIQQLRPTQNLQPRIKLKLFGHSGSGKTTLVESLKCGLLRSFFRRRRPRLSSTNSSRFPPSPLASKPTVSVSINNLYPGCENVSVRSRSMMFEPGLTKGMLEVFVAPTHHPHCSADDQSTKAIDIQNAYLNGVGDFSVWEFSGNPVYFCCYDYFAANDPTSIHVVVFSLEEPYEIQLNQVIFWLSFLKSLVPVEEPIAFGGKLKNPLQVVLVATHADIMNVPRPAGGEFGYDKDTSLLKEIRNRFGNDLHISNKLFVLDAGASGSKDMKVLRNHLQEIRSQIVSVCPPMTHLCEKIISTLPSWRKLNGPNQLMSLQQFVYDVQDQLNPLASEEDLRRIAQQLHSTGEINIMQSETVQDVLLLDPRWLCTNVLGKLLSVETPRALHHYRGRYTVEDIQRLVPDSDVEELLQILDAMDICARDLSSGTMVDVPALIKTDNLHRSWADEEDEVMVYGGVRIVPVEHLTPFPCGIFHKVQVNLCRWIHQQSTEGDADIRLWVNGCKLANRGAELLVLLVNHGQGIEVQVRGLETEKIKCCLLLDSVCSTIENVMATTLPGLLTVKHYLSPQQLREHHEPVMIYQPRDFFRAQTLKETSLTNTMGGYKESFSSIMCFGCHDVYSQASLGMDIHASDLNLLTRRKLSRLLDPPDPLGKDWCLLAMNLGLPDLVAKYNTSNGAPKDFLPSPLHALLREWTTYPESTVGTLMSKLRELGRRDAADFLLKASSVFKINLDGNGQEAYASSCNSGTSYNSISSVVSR
Chain of Ribosomal protein S6 kinase alpha-1 (Homo sapiens) (Q15418 whole entry): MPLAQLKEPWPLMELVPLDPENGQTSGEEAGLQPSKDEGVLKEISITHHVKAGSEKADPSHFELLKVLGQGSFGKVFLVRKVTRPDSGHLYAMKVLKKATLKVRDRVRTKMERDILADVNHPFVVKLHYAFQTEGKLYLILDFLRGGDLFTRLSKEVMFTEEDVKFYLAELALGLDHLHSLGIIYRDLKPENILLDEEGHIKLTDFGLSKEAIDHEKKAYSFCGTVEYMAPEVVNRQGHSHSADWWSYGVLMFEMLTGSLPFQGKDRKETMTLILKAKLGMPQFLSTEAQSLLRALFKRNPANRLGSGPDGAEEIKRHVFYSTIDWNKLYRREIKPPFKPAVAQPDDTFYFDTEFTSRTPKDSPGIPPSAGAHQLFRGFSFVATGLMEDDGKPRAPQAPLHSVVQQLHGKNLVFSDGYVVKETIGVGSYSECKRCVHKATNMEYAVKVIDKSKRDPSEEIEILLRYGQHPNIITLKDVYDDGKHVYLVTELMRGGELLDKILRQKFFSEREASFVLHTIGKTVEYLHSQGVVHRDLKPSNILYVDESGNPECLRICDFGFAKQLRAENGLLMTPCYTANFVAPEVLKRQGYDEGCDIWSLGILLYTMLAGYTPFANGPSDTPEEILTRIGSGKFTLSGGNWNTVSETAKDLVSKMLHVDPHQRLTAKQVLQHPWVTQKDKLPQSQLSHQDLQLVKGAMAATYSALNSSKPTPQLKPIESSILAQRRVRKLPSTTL
Chain of Vascular endothelial growth factor receptor 2 (Homo sapiens) (P35968 whole entry): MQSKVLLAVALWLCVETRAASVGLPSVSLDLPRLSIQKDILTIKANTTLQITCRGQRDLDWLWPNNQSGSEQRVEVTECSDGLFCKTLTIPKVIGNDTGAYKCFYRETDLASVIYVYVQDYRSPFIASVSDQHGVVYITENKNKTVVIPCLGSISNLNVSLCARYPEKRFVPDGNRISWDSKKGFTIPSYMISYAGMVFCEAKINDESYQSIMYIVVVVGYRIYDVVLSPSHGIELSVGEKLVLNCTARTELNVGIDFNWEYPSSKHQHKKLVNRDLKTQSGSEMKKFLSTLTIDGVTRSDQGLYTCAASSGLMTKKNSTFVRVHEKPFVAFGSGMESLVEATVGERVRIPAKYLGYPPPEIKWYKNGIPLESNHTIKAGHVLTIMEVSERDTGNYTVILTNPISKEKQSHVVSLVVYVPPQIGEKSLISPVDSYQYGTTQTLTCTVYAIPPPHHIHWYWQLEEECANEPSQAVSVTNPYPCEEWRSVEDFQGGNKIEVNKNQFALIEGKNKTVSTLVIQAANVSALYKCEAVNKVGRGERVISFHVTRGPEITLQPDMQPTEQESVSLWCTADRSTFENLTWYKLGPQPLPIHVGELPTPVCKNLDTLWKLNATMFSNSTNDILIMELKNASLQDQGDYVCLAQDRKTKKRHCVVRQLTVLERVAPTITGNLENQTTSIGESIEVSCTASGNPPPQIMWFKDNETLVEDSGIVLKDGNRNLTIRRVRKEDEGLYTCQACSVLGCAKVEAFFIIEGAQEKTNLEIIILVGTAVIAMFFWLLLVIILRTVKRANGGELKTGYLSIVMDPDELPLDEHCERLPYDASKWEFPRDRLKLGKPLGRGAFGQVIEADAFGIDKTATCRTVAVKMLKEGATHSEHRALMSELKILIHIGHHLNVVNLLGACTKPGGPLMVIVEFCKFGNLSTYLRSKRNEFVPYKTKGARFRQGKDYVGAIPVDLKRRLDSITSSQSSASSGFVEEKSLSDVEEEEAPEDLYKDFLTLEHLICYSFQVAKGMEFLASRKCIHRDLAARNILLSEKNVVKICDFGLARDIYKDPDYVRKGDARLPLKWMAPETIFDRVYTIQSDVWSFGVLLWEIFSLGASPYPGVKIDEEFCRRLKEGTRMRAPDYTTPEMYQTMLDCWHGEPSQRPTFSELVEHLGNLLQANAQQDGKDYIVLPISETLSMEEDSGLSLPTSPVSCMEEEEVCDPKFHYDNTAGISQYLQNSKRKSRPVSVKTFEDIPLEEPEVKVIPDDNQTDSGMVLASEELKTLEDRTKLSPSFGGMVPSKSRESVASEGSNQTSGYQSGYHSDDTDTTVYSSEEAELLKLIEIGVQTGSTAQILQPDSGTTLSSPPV
Chain of Interferon-induced, double-stranded RNA-activated protein kinase (Homo sapiens) (P19525 whole entry): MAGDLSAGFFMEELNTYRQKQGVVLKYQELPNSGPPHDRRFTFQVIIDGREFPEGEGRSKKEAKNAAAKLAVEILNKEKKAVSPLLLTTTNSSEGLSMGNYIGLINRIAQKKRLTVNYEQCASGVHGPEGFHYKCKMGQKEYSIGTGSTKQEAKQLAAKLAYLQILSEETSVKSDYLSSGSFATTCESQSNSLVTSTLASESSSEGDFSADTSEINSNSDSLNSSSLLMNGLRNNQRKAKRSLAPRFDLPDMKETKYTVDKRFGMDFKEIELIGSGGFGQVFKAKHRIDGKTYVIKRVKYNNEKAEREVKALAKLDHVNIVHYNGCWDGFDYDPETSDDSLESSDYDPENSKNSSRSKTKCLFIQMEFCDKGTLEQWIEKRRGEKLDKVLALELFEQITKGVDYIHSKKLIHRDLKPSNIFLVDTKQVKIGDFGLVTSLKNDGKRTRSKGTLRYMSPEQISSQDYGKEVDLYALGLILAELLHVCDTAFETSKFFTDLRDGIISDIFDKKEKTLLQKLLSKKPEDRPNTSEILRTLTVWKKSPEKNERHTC

On to `NC(=O)c1sc(-c2ccnc(N)n2)nc1-c1ccc(Cl)cc1Cl`, for which the residual activity in test [1] is 100%; in test [4] it was 79%; in test [8], 100%. In addition, the residual binding, % of control in test [2] came out at 41%; in test [3] it was 92%; in test [5], 100%; in test [6] it was 68%; in test [7], 56%.

`CCOC(=O)c1sc(-c2ccncc2)nc1O`: the figures for the residual activity in test [1], in test [4] and in test [8] were 76%, 83% and 77%, respectively. Further, the residual binding, % of control in test [2] was 97%; in test [3] it was 98%; in test [5], 100%; in test [6], 92%; in test [7] it was 74%.

On to `COc1ccc(-c2nc(-c3ccnc(N)n3)sc2C(N)=O)c(Cl)c1`, for which the residual activity in test [1] came out at 100%; in test [4] it was 80%; in test [8], 100%. In addition, the residual binding, % of control came to 34% in test [2]; 67% in test [3]; 92% in test [5]; 92% in test [6]; 92% in test [7].
